From PubChem BioAssay
The list is not random: actives were taken first. Their share in the collection is about 3.4%.
CHT inh: human CHT choline transport inhibition. Q9GZV3. CHT-expressing cells, membrane potential dye, choline response; hits give low values. B-score at 10 µM. 310,000 compounds, 0.86% hits. AID 488975;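 active means B-score over 3 SD under the library average, and starting fluorescence ratio not unusually high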;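 further: choline stimulus applied at its EC90 after an EC20 pre-addition; B-score computed on integrated fluorescence ratio after choline addition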
Target sequence (Q9GZV3 whole entry, looked up): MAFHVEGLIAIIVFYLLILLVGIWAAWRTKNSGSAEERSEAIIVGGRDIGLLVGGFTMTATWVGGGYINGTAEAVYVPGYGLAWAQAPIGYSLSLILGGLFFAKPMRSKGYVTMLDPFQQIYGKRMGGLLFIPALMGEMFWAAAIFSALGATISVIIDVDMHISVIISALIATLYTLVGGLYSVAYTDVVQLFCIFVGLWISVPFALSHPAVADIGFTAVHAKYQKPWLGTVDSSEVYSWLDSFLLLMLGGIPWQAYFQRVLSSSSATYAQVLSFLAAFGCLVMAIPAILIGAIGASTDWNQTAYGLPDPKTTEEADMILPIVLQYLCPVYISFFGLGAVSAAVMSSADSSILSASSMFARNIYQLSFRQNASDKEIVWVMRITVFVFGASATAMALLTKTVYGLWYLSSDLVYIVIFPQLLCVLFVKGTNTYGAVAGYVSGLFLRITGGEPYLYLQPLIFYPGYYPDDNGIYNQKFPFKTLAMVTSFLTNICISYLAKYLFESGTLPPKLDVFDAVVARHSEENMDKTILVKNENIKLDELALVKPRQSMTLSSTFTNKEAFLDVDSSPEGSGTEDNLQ
TMEM16A act: activates or potentiates the mouse TMEM16A chloride channel; Q8BHY3; HEK293 TMEM16A/YFP-H148Q/I152L, iodide quench fluorescence; hits give low values; B-score at 10 µM; 340,000 compounds, 0.3% hits; AID 623877;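 active means fluorescence-ratio B-score plate-corrected deviation score at least 3 library SD below zero, with starting fluorescence score within 5 deviations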;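 further: channel opened by trigger with iodide after compound preincubation; score built on the fluorescence ratio of max minus min over baseline; more negative score means more quench and so TMEM16A activation or potentiation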
CHT PAM: allosterically activates the human high affinity choline transporter; Q9GZV3; CHT-expressing cells, membrane potential dye, choline EC20; hits give high values; LV-AA mutant CHT in HEK293 cells; B-score at 10 µM; 310,000 compounds, 0.49% hits;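 active means initial fluorescence not abnormally high and integrated response B-score, plate-corrected, over 3 SD above library mean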
ANO1 block: inhibitors of mouse TMEM16A calcium-activated chloride channel; Q8BHY3; HEK293 TMEM16A/YFP iodide influx fluorescence, ionomycin; normalized B-score (activity score, 25-100; higher = stronger inhibition) at 10 µM; 310,000 compounds, 1.2% hits; AID 588511;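 active means ratio plate-corrected score three or more library SD toward inhibition, starting fluorescence score within five deviations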;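 further: score derived from kinetic fluorescence span divided by baseline fluorescence per well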
VIM-2 inhibitor: inhibitors of Pseudomonas aeruginosa VIM-2 metallo-beta-lactamase | purified VIM-2, nitrocefin hydrolysis, epi-absorbance fluorescence | inhibition, % at 5.6 µM | 290,000 compounds, 0.89% hits | AID 1527;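 active means inhibition above the mean of all tested compounds plus 3 SD, cutoff set per screening run, cut at about 7.5% in these data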;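 further: red hydrolysis product quenches plate fluorescence so inhibitors raise well fluorescence; 0% = enzyme with DMSO and 100% = DMSO without enzyme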
IMP-1 inh: blocks Pseudomonas aeruginosa IMP-1 metallo-beta-lactamase; purified IMP-1, nitrocefin hydrolysis, epi-absorbance fluorescence; inhibition, % at 5.6 µM; 290,000 compounds, 0.45% hits; AID 1556;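 active means inhibition above the mean plus 3 SD of all compounds in the same screening run, cut at about 4.5% in these data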;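 further: 0% = IMP-1 with DMSO and 100% = DMSO wells lacking enzyme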
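Assay system: purified IMP-1; Quantity: IMP-1 0.2 nM before substrate addition; Medium: HEPES buffer pH 7.1 with ZnSO4 and Brij 35; Incubation: 15 min enzyme–compound preincubation, then 25 min nitrocefin reaction, 25 °C; Signal: fluorescence quenching readout, ex 480/em 530 nm; Controls: DMSO with and without IMP-1; Repeats: singlicate testing.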
The depositor's hits bear a star.

`COc1ccc(CNC(C)Cc2cccs2)cc1` (stereo not given) gave CHT inh inactive, TMEM16A act -27*, CHT PAM inactive, ANO1 block inactive, VIM-2 inhibitor 1 and IMP-1 inh -3.
Screening CCC1(c2ccccc2)C(=O)NC(=O)NC1=O returned TMEM16A act inactive.
For COC(=O)C1=C(C(=O)OC)SC2(S1)C(C(=O)OC)=C(C(=O)OC)Sc1c2ssc1=O the results were TMEM16A act inactive.
`Cc1cc(N2CCCCC2)ccc1C=C1C(=O)N(C)C(=S)N(C)C1=O` gave CHT inh inactive, TMEM16A act inactive, CHT PAM inactive, ANO1 block inactive, VIM-2 inhibitor 4 and IMP-1 inh 7.4*.
For CNc1ccc2oc(C[C@H]3O[C@@]4(CC[C@H]3C)O[C@H]([C@H](C)C(=O)c3ccc[nH]3)[C@H](C)C[C@H]4C)nc2c1C(=O)O the results were CHT inh inactive, TMEM16A act -37*, CHT PAM inactive and ANO1 block 100*.
`CN1[C@@H]2CCC[C@H]1CC(=O)C2` gave TMEM16A act inactive.
For CC(C)NC(=O)Cn1cc(C(=O)c2ccccc2F)c2ccccc21 the results were CHT inh inactive, TMEM16A act -5.3*, CHT PAM inactive, ANO1 block inactive, VIM-2 inhibitor -1 and IMP-1 inh -7.
CCN(CCCl)c1cc(CN(C)C)cc(NC(=O)c2ccc(C(=O)Nc3cc(CN(C)C)cc(N(CC)CCCl)c3)cc2)c1 was read as TMEM16A act inactive.
For C[C@]12CC[C@@H]3c4ccc(O)c(O)c4CC[C@H]3[C@@H]1CC[C@@H]2O the results were CHT inh inactive, TMEM16A act inactive, CHT PAM inactive, ANO1 block inactive, VIM-2 inhibitor 1 and IMP-1 inh 14*.
`CC(=O)OC1CCC2(C)C(CCC3C4CC(N5CC5)C(C(C)=O)C4(C)CC(=O)C32)C1` (stereo not given) gave TMEM16A act inactive.
CC(CC(C#N)(c1ccccc1)c1ccccc1)N1CCOCC1 (stereo not given) was read as TMEM16A act inactive.
`O=c1c2ccccc2nc(-c2ccccc2)n1-c1ccccc1` gave CHT inh inactive, TMEM16A act inactive, CHT PAM inactive, ANO1 block inactive, VIM-2 inhibitor 0 and IMP-1 inh -4.
`C(=NC1CCCCC1)c1c[nH]c2ccccc12` gave TMEM16A act inactive.
For Cc1c(C=C2C(=O)N(C)C(=S)N(C)C2=O)c2ccccc2n1CC(=O)NCC1CCCO1 (stereo not given) the results were CHT inh inactive, TMEM16A act inactive, CHT PAM inactive, ANO1 block inactive, VIM-2 inhibitor -4 and IMP-1 inh 19*.
Screening CC1(C(=O)O)CC12c1ccccc1-c1ccccc12 (stereo not given) returned TMEM16A act inactive.
Screening CC1CN=C(Nc2ccc(F)cc2)S1 (stereo not given) returned CHT inh inactive, TMEM16A act -4.6*, CHT PAM inactive, ANO1 block inactive, VIM-2 inhibitor -1 and IMP-1 inh -1.
`CCOC(=O)c1ccc(NC(=O)c2c(O)[nH]c(=O)[nH]c2=O)cc1` gave CHT inh inactive, TMEM16A act inactive, CHT PAM inactive, ANO1 block inactive, VIM-2 inhibitor 59* and IMP-1 inh 78*.
CCCOC(=O)COc1cc(C)cc2oc(=O)c3c(c12)CCC3 was read as CHT inh inactive, TMEM16A act inactive, CHT PAM inactive, ANO1 block inactive, VIM-2 inhibitor 0 and IMP-1 inh -2.
For Cc1ccc2c(C)c3ccc4ccccc4c3c[n+]2c1 the results were TMEM16A act inactive.
Screening COC[C@H]1OC(=O)c2coc3c2[C@@]1(C)C1=C(C3=O)[C@@H]2CCC(=O)[C@@]2(C)C[C@H]1OC(C)=O returned TMEM16A act inactive.
Screening O=C1NC(=O)N(CCc2ccc(F)cc2)C(=O)/C1=C\C=C\c1ccccc1 returned TMEM16A act inactive, VIM-2 inhibitor -1 and IMP-1 inh -2.
`Nc1ccnn1C1CCNCC1` gave CHT inh inactive, TMEM16A act inactive, CHT PAM inactive, ANO1 block inactive, VIM-2 inhibitor -1 and IMP-1 inh 25*.
